The source made the active and inactive calls. No cut-off for these calls is given here.

A short description of data set [1]: in vitro. Particulars: rat, microsomes.
In another data set the target is hERG (KCNH2) (Homo sapiens, UniProt Q12809). The experiment in a line: Displacement of [3H] dofetilide from human recombinant ERG at 10^-6 M measured after 60 mins by scintillation counting method relative to control. Particulars: probe [3H]dofetilide. In general terms: In a radioligand displacement assay an active substance lowers the binding of a labelled ligand.

The target in data set [2] is 5-hydroxytryptamine receptor 2A (Homo sapiens, UniProt P28223). The data set can be described thus: Displacement of [3H]ketanserin from human 5HT2A receptor expressed in CHOK1 cells incubated for 1 hr by liquid scintillation counter method. To be noted: read-out: Ki. In kind it is cell-based.
The target of data set [3] is T1, Muscarinic acetylcholine receptor M1 (Homo sapiens) (UniProt P11229).
T1 sequence (whole entry): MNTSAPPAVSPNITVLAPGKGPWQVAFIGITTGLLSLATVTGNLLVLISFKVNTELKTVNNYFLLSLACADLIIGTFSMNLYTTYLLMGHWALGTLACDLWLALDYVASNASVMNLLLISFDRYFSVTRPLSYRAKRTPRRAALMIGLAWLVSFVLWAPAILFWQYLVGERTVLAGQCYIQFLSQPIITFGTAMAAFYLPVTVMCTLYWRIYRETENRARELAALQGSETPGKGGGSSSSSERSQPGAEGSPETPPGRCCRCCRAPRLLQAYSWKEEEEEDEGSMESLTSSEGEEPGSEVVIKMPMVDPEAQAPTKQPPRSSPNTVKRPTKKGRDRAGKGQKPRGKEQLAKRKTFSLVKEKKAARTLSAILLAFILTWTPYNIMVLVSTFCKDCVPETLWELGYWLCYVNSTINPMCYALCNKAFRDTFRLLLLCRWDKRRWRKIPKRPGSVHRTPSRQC
The data set can be described thus: Displacement of [3H] pirenzepine from human recombinant muscarinic M1 receptor at 10^-6 M measured after 60 mins by scintillation counter method relative to control.

The target of data set [4] is Histamine H1 receptor (Homo sapiens) (UniProt P35367). The data set can be described thus: Displacement of [3H] pyrilamine from human recombinant H1 histamine receptor at 10^-6 M measured after 60 mins by scintillation counting method relative to control.
Data set [5] in a line: Acute oral toxicity in Wistar rat by OECD up and down test guideline method. To be noted: in vivo. The method in brief:
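Female rats given a single oral dose under OECD Test Guideline No. 425 (Acute Oral Toxicity, Up-and-Down Procedure); acute toxicity class assigned.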

The next data set deals with HepG2. The data set can be described thus: Cytotoxicity against human HepG2 cells assessed as reduction in cell viability measured after 24 hrs by Prestoblue assay. In kind it is cell-based. Particulars: HepG2, 24 h. The method in brief:
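HepG2 cells seeded at 2x10^4 per well in DMEM with 10% FBS, grown 24 h (37°C, 5% CO2), then exposed 24 h to 1, 10, 50 and 100 μM compound. Viability read with PrestoBlue (fluorescence); membrane damage by ToxiLight (luminescence).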

Data set [6] can be described thus: in vitro. Particulars: rat, microsomes. The source holds these as a separate data set.
In data set [7] the target is T2, 5-hydroxytryptamine receptor 2C (Homo sapiens) (UniProt P28335).
T2 sequence (whole entry): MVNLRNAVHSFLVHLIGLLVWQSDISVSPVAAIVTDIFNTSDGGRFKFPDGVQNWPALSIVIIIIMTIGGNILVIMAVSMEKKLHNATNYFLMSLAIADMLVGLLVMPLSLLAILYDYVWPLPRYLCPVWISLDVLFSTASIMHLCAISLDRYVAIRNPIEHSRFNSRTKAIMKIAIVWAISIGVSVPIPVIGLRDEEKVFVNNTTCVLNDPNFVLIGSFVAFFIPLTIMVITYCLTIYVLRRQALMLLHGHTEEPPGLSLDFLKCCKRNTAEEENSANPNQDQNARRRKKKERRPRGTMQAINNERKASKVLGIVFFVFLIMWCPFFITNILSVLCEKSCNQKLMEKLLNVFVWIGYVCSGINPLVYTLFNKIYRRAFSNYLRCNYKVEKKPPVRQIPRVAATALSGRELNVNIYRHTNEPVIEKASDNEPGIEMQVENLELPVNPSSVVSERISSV
The data set can be described thus: Displacement of [3H]mesulergine from human recombinant 5HT2C serotonin receptor at 10^-6M incubated for 120 mins by scintillation counter method relative to control.

The target of data set [8] is 5-hydroxytryptamine receptor 7 (Homo sapiens, UniProt P34969). The data set can be described thus: Displacement of [3H]-5-CT from human 5HT7 receptor expressed in HEK293 cells measured after 1 hr by liquid scintillation counter method. In kind it is cell-based. To be noted: read-out: Ki.
Data set [9] deals with Rattus norvegicus. The data set can be described thus: Reversal of scopolamine induced cognitive impairment in Sprague-Dawley rat assessed increase in discrimination index at 0.3 mg/kg, po cotreated with 0.3 mg/kg of donepezil pre treated for 2 hrs followed by scopolamine addition further treated for 30 mins and measured after 1 hr by novel object recognition test. In kind it is functional, organism-based. An outline of the steps:
(§1)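 Male Sprague–Dawley rats (~250 g); open-field habituation 5 min 24 h before test. Compounds p.o. 120 min and scopolamine 1.25 mg/kg i.p. 30 min before 3-min familiarization trial; 3-min recognition trial 1 h later. Exploration video-tracked; discrimination index computed; one-way ANOVA with Newman–Keuls; n = 9–10 per group; mean ± SEM.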

Data set [10] has as its system Rattus norvegicus. The data set can be described thus: Reversal of scopolamine induced cognitive impairment impairment in Sprague-Dawley rat at 1 mg/kg, po pre treated for 2 hrs followed by scopolamine addition further treated for 30 mins and measured after 1 hr by novel object recognition test. In kind it is functional, organism-based. An outline of the steps:
as §1

A further data set concerns the target Cytochrome P450 3A4 (Homo sapiens, UniProt P08684). The experiment in a line: Inhibition of human recombinant CYP3A4 expressed in Escherichia coli at […] using luciferin PFBE as substrate preincubated for 5 mins followed by NADPH addition measured after 30 mins by P450-Glo luminescence assay. The format is ADME. Particulars: recombinant enzyme, 0.5 h.
For data set [11], the target named is 5-hydroxytryptamine receptor 2B (Homo sapiens) (UniProt P41595). The experiment in a line: Antagonist activity at human recombinant 5HT2B receptor expressed in CHOK1 cells at 10^-6 M measured after 30 mins by HTRF assay relative to control. In kind it is cell-based. Also on record: scale not given: the % may be the effect or the level left. (In general: In TR-FRET formats the signal depends on donor and acceptor labels being close together.)
Sequence of 5-hydroxytryptamine receptor 2B (Homo sapiens) (P41595 whole entry): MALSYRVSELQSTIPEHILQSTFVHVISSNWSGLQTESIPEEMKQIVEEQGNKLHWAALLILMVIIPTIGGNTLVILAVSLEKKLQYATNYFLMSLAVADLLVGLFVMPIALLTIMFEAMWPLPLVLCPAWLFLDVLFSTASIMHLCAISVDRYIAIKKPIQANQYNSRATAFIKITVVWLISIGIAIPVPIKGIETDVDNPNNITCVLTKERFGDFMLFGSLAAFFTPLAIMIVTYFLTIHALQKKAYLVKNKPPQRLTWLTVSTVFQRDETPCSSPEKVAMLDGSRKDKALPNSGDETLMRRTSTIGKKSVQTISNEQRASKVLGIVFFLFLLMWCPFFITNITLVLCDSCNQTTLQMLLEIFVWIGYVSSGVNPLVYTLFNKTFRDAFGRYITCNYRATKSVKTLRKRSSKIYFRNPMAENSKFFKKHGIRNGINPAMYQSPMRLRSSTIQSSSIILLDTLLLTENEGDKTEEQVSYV

Sequence of hERG (KCNH2) (Q12809 whole entry): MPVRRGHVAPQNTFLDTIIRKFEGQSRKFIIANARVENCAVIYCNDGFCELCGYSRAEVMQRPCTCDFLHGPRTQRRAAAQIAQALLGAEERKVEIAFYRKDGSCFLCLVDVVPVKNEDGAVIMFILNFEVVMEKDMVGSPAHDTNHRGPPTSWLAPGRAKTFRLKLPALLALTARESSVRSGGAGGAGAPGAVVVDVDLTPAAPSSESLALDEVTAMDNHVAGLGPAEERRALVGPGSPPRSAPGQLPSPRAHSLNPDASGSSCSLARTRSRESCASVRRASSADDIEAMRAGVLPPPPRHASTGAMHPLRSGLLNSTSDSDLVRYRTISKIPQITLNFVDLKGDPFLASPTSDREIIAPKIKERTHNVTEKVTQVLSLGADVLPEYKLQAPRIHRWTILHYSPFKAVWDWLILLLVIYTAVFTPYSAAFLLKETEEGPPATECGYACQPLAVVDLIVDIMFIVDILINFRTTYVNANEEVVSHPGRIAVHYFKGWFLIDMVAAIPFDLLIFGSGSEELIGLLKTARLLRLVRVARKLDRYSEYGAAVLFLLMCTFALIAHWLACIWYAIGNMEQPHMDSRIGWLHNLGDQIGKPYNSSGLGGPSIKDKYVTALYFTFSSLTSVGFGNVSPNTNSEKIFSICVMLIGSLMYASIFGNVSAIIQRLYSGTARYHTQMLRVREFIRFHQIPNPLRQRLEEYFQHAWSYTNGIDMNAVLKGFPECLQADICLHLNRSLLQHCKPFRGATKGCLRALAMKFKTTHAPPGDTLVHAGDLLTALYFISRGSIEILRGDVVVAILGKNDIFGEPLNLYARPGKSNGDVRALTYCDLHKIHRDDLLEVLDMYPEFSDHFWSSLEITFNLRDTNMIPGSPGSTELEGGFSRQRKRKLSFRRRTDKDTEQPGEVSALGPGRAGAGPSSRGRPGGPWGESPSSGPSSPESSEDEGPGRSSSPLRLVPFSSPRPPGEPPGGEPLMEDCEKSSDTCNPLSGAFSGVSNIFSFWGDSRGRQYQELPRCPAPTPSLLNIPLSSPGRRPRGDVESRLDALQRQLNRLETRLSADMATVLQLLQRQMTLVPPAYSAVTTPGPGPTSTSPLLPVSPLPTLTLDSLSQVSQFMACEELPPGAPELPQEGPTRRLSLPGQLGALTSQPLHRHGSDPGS
Sequence of 5-hydroxytryptamine receptor 7 (P34969 whole entry): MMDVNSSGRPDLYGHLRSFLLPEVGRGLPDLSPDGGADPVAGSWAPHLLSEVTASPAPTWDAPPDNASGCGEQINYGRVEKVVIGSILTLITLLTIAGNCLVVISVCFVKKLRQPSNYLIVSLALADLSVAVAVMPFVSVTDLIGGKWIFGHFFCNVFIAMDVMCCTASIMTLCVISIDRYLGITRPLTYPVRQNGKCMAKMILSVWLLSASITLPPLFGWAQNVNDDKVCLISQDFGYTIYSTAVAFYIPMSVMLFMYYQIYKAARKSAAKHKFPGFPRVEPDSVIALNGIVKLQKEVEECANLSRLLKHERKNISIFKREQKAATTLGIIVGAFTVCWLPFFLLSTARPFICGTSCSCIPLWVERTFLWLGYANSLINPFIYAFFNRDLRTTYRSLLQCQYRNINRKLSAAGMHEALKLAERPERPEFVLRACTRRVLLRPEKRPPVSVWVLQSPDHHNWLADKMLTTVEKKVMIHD
Sequence of Histamine H1 receptor (Homo sapiens) (P35367 whole entry): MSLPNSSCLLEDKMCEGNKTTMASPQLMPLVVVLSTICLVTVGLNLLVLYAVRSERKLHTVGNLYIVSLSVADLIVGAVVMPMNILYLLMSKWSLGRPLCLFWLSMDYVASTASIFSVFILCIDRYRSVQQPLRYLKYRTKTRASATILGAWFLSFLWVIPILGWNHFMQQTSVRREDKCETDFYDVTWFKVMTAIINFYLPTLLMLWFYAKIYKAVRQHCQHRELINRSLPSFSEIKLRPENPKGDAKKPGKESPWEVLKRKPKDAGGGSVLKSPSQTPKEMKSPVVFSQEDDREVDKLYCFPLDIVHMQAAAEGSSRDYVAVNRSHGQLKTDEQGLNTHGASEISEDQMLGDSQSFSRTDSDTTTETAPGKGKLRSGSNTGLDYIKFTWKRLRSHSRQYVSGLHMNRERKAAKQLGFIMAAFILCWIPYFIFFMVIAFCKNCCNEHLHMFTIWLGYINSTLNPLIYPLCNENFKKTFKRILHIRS
Sequence of Cytochrome P450 3A4 (P08684 whole entry): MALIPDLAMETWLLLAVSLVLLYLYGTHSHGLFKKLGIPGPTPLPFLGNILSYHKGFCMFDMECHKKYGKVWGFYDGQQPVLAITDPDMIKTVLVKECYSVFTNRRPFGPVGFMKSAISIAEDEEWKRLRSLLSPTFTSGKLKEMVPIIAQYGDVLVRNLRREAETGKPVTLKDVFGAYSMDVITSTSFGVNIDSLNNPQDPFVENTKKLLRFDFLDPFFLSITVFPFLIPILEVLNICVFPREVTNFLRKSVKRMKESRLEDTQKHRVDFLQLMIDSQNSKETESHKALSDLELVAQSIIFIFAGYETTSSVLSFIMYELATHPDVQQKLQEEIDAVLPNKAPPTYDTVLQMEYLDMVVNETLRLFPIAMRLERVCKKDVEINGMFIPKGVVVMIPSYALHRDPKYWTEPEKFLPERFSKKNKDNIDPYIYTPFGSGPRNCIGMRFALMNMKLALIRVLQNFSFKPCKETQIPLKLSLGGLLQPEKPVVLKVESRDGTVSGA
Sequence of 5-hydroxytryptamine receptor 2A (P28223 whole entry): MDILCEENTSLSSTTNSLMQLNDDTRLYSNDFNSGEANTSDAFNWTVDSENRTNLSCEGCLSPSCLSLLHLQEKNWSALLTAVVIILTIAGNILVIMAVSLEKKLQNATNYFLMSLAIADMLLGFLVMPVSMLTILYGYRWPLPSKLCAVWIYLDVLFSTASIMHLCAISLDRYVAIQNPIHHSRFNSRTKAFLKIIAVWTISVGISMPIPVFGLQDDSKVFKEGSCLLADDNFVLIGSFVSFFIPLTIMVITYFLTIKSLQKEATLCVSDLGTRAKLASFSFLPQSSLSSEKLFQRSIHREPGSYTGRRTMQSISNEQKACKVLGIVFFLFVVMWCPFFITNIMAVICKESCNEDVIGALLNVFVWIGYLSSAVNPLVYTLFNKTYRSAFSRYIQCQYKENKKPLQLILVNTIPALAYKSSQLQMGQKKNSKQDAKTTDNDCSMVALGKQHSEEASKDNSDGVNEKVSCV

Broadly, the half-life is the time in which the quantity being followed falls by half. The term inhibition denotes the relative decrease from the control value, in per cent. Usually Ki stands for a measure of affinity in units of concentration, obtained from inhibition or displacement. What is called LD50 is the dose expected to kill half of the subjects tested. The term IC50 denotes the concentration at which inhibition is half-maximal. A word on the microsomal CLint: it is the rate of metabolic loss divided by the concentration. `Cc1nc(N)[nH]c1-c1cn(S(=O)(=O)c2cccc3ccccc23)c2ccccc12.Cl` yielded a half-life in “in vitro [1]” of 23 min. Further, the inhibition at 1 h, 1 µM on hERG (KCNH2) came out at 25.7%. Moreover, the values for the Ki in data set [2] and in data set [8] were 490 nM and 2510 nM, respectively. In addition, the inhibition in data set [3] was -0.3%; in data set [4] it was 70.1%; in data set [7], 52.7%. In [5], this compound gave an LD50 above 2000 mg/kg. For the same compound, in the data set on HepG2, the IC50 stood at 15700 nM. For the same compound, the microsomal CLint in the data set “in vitro [6]” was found to be 60.3 µL/min/mg. In addition, the result in the data set on Rattus norvegicus [9] and with Rattus norvegicus [10] was Active. Further, at Cytochrome P450 3A4, the INH result was “Active”. The Activity in data set [11] is -2.8%.

Source of the values: ChEMBL document CHEMBL4351001, “2-Aminoimidazole-based antagonists of the 5-HT6 receptor - A new concept in aminergic GPCR ligand design” (Eur J Med Chem, 2019).
